What all share (type): functional
The subject of test [1] is Streptococcus pneumoniae. Put plainly: Antibacterial activity against inducible resistance to macrolide and constitutive resistance to lincosamide Streptococcus pneumoniae 134 GR M by broth microdilution method. Put shortly:
(§1)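 MIC by CLSI broth microdilution. In the streptococcal medium, 5% horse serum replaced lysed blood. Compounds were tested as two-fold serial dilutions. Strains were first grown on Columbia agar with 5% sheep blood. The MIC was read as the lowest concentration inhibiting growth.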

Test [2] has as its system Staphylococcus aureus. Put plainly: Antibacterial activity against efflux-mediated macrolide-resistance Staphylococcus aureus PK1 by broth microdilution method. In outline:
(§2)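 Staphylococci were grown on Mueller-Hinton agar and then tested by CLSI-guideline broth microdilution against two-fold serial dilutions of compound. The result was recorded as the minimum inhibitory concentration.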

Test [3] relates to Streptococcus pyogenes. The test can be described thus: Antibacterial activity against efflux-mediated macrolide-resistance Streptococcus pyogenes 2 Finland by broth microdilution method. Put shortly: as §1
The test system of the next test is Haemophilus influenzae. Put plainly: Antibacterial activity against Haemophilus influenzae ATCC 49247 by broth microdilution method. Put shortly: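 MIC by broth microdilution following CLSI guidelines, expressed in units of lg/mL. Twofold dilutions prepared in 96-well plates. H. influenzae grown on Mueller-Hinton chocolate agar before testing.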
Background: In broth dilution the organism is exposed to a series of concentrations in liquid medium.

The test system of test [4] is Streptococcus pneumoniae. Put plainly: Antibacterial activity against constitutive MLS resistance Streptococcus pneumoniae 58 by broth microdilution method. In outline: as §1
In test [5] the test system is Streptococcus pneumoniae. The test can be described thus: Antibacterial activity against efflux-mediated macrolide-resistance Streptococcus pneumoniae Ci137 by broth microdilution method. In outline:
as §1

The test system of test [6] is Staphylococcus aureus. Put plainly: Antibacterial activity against inducible resistance to macrolide, licosamide and streptogramin Staphylococcus aureus 90256 by broth microdilution method. In outline:
as §2

Test [7] concerns Streptococcus pyogenes. The test can be described thus: Antibacterial activity against constitutive MLS resistance sStreptococcus pyogenes 166 GR-Micro by broth microdilution method. In outline:
as §1

Converted amounts (≈) assume the structure as drawn.

`CC[C@H]1OC(=O)[C@H](C)[C@@H](O[C@H]2C[C@@](C)(OC)[C@@H](OC(=O)CCNCCNc3ccc4c(c3)c(=O)c(C(=O)O)cn4C3CC3)[C@H](C)O2)[C@H](C)[C@@H](O[C@@H]2O[C@H](C)C[C@H](N(C)C)[C@H]2O)[C@](C)(O)C[C@@H](C)C(=O)[C@H](C)[C@@H](O)[C@]1(C)O`: the MIC in the test with Streptococcus pneumoniae [1] is no more than 0.125 µg/mL; against Staphylococcus aureus [2], 8 µg/mL (≈ 7.44 µM); against Streptococcus pyogenes [3], no more than 0.125 µg/mL; in the test on Haemophilus influenzae, 1 µg/mL (≈ 0.93 µM); in the test on Streptococcus pneumoniae [4] it was no more than 0.125 µg/mL; against Streptococcus pneumoniae [5], no more than 0.125 µg/mL. The MIC against Staphylococcus aureus [6] was 4 µg/mL (≈ 3.72 µM); against Streptococcus pyogenes [7], no more than 0.125 µg/mL.
As to `CC[C@H]1OC(=O)[C@H](C)[C@@H](O[C@H]2C[C@@](C)(OC)[C@@H](OC(=O)CCNCCNc3ccc4c(=O)c(C(=O)O)cn(C)c4c3)[C@H](C)O2)[C@H](C)[C@@H](O[C@@H]2O[C@H](C)C[C@H](N(C)C)[C@H]2O)[C@](C)(O)C[C@@H](C)NC(=O)[C@H](C)[C@@H](O)[C@]1(C)O`, the MIC in the test on Streptococcus pneumoniae [1] is 1 µg/mL (≈ 0.94 µM); against Staphylococcus aureus [2], 4 µg/mL (≈ 3.76 µM); against Streptococcus pyogenes [3], 2 µg/mL (≈ 1.88 µM); against Haemophilus influenzae, 16 µg/mL (≈ 15 µM); against Streptococcus pneumoniae [4], 1 µg/mL (≈ 0.94 µM); against Streptococcus pneumoniae [5], 1 µg/mL (≈ 0.94 µM). In addition, the MIC in the test with Staphylococcus aureus [6] is 32 µg/mL (≈ 30.1 µM); with Streptococcus pyogenes [7], 0.5 µg/mL (≈ 0.47 µM).
Regarding `CC[C@H]1OC(=O)[C@H](C)[C@@H](O[C@H]2C[C@@](C)(OC)[C@@H](OC(=O)CCNCCNc3cc4c(cc3F)c(=O)c(C(=O)O)cn4C3CC3)[C@H](C)O2)[C@H](C)[C@@H](O[C@@H]2O[C@H](C)C[C@H](N(C)C)[C@H]2O)[C@](C)(O)C[C@@H](C)C(=O)[C@H](C)[C@@H](O)[C@]1(C)O`, the MIC was 0.25 µg/mL (≈ 0.229 µM) against Streptococcus pneumoniae [1]; 0.5 µg/mL (≈ 0.457 µM) in the test with Staphylococcus aureus [2]; no more than 0.125 µg/mL in the test with Streptococcus pyogenes [3]; 8 µg/mL (≈ 7.32 µM) against Haemophilus influenzae; no more than 0.125 µg/mL with Streptococcus pneumoniae [4]; no more than 0.125 µg/mL in the test with Streptococcus pneumoniae [5]. The values for the MIC against Staphylococcus aureus [6] and in the test on Streptococcus pyogenes [7] were 4 µg/mL (≈ 3.66 µM) and 0.5 µg/mL (≈ 0.457 µM), respectively.
With `CC[C@H]1OC(=O)[C@H](C)[C@@H](O[C@H]2C[C@@](C)(OC)[C@@H](OC(=O)CCNCCNc3ccc4c(=O)c(C(=O)O)cn(C5CC5)c4c3)[C@H](C)O2)[C@H](C)[C@@H](O[C@@H]2O[C@H](C)C[C@H](N(C)C)[C@H]2O)[C@](C)(O)C[C@@H](C)C(=O)[C@H](C)[C@@H](O)[C@]1(C)O`, the MIC in the test on Streptococcus pneumoniae [1] was no more than 0.125 µg/mL; in the test on Staphylococcus aureus [2] it was 8 µg/mL (≈ 7.44 µM); in the test on Streptococcus pyogenes [3] it was no more than 0.125 µg/mL; in the test on Haemophilus influenzae, 2 µg/mL (≈ 1.86 µM); in the test with Streptococcus pneumoniae [4], no more than 0.125 µg/mL; against Streptococcus pneumoniae [5], no more than 0.125 µg/mL. Moreover, the MIC in the test with Staphylococcus aureus [6] was 8 µg/mL (≈ 7.44 µM); against Streptococcus pyogenes [7], no more than 0.125 µg/mL.
Consider `CC[C@H]1OC(=O)[C@H](C)[C@@H](O[C@H]2C[C@@](C)(OC)[C@@H](OC(=O)CCN(C)CCNc3ccc4c(c3)c(=O)c(C(=O)O)cn4C3CC3)[C@H](C)O2)[C@H](C)[C@@H](O[C@@H]2O[C@H](C)C[C@H](N(C)C)[C@H]2O)[C@](C)(O)C[C@@H](C)CN(C)[C@H](C)[C@H]2OC(=O)O[C@@]21C`, for which the MIC was 1 µg/mL (≈ 0.885 µM) in the test with Streptococcus pneumoniae [1]; 1 µg/mL (≈ 0.885 µM) against Staphylococcus aureus [2]; no more than 0.125 µg/mL with Streptococcus pyogenes [3]; 4 µg/mL (≈ 3.54 µM) with Haemophilus influenzae; 1 µg/mL (≈ 0.885 µM) in the test on Streptococcus pneumoniae [4]; no more than 0.125 µg/mL in the test on Streptococcus pneumoniae [5]. The MIC with Staphylococcus aureus [6] was 8 µg/mL (≈ 7.08 µM); in the test with Streptococcus pyogenes [7], 0.5 µg/mL (≈ 0.442 µM).
As to `CC[C@H]1OC(=O)[C@H](C)[C@@H](O[C@H]2C[C@@](C)(OC)[C@@H](OC(=O)CCNCCNc3ccc4c(=O)c(C(=O)O)cn(CC)c4c3)[C@H](C)O2)[C@H](C)[C@@H](O[C@@H]2O[C@H](C)C[C@H](N(C)C)[C@H]2O)[C@](C)(O)C[C@@H](C)C(=O)[C@H](C)[C@@H](O)[C@]1(C)O`, the MIC with Streptococcus pneumoniae [1] is no more than 0.125 µg/mL; in the test with Staphylococcus aureus [2], 0.5 µg/mL (≈ 0.47 µM); in the test with Streptococcus pyogenes [3], no more than 0.125 µg/mL; in the test with Haemophilus influenzae, 2 µg/mL (≈ 1.88 µM); with Streptococcus pneumoniae [4], no more than 0.125 µg/mL; in the test on Streptococcus pneumoniae [5], no more than 0.125 µg/mL. In addition, the MIC against Staphylococcus aureus [6] is 1 µg/mL (≈ 0.94 µM); in the test with Streptococcus pyogenes [7] it was no more than 0.125 µg/mL.
Regarding `CC[C@H]1OC(=O)[C@H](C)[C@@H](O[C@H]2C[C@@](C)(OC)[C@@H](OC(=O)CCN(C)CCNc3cc4c(=O)c(C(=O)OC)cn(C5CC5)c4cc3Cl)[C@H](C)O2)[C@H](C)[C@@H](O[C@@H]2O[C@H](C)C[C@H](N(C)C)[C@H]2O)[C@](C)(O)C[C@@H](C)CN(C)[C@H](C)[C@@H](O)[C@]1(C)O`, the MIC was 0.5 µg/mL (≈ 0.434 µM) in the test with Streptococcus pneumoniae [1]; 16 µg/mL (≈ 13.9 µM) with Staphylococcus aureus [2]; no more than 0.125 µg/mL in the test on Streptococcus pyogenes [3]; 8 µg/mL (≈ 6.94 µM) in the test with Haemophilus influenzae; 0.5 µg/mL (≈ 0.434 µM) with Streptococcus pneumoniae [4]; no more than 0.125 µg/mL against Streptococcus pneumoniae [5]. Further, the MIC against Staphylococcus aureus [6] is greater than 64 µg/mL; against Streptococcus pyogenes [7], 1 µg/mL (≈ 0.867 µM).
As to `CC[C@H]1OC(=O)[C@H](C)[C@@H](O[C@H]2C[C@@](C)(OC)[C@@H](OC(=O)CCNCCNc3cc4c(=O)c(C(=O)OC)cn(C5CC5)c4cc3Cl)[C@H](C)O2)[C@H](C)[C@@H](O[C@@H]2O[C@H](C)C[C@H](N(C)C)[C@H]2O)[C@](C)(O)C[C@@H](C)CN(C)[C@H](C)[C@@H](O)[C@]1(C)O`, the MIC is no more than 0.125 µg/mL with Streptococcus pneumoniae [1]; 8 µg/mL (≈ 7.02 µM) in the test on Staphylococcus aureus [2]; no more than 0.125 µg/mL against Streptococcus pyogenes [3]; 8 µg/mL (≈ 7.02 µM) in the test on Haemophilus influenzae; no more than 0.125 µg/mL with Streptococcus pneumoniae [4]; no more than 0.125 µg/mL in the test with Streptococcus pneumoniae [5]. Besides, the MIC is greater than 64 µg/mL against Staphylococcus aureus [6] and no more than 0.125 µg/mL with Streptococcus pyogenes [7].
For `CC[C@H]1OC(=O)[C@H](C)[C@@H](O[C@H]2C[C@@](C)(OC)[C@@H](OC(=O)CCNCCCCNc3ccc4c(=O)c(C(=O)O)cn(C)c4c3)[C@H](C)O2)[C@H](C)[C@@H](O[C@@H]2O[C@H](C)C[C@H](N(C)C)[C@H]2O)[C@](C)(O)C[C@@H](C)CN(C)[C@H](C)[C@@H](O)[C@]1(C)O`, the MIC came to 32 µg/mL (≈ 29.3 µM) against Streptococcus pneumoniae [1]; 8 µg/mL (≈ 7.32 µM) against Staphylococcus aureus [2]; 4 µg/mL (≈ 3.66 µM) with Streptococcus pyogenes [3]; 16 µg/mL (≈ 14.6 µM) with Haemophilus influenzae; 32 µg/mL (≈ 29.3 µM) with Streptococcus pneumoniae [4]; 2 µg/mL (≈ 1.83 µM) in the test with Streptococcus pneumoniae [5]. The MIC with Staphylococcus aureus [6] was greater than 64 µg/mL; with Streptococcus pyogenes [7], 8 µg/mL (≈ 7.32 µM).
Take `CC[C@H]1OC(=O)[C@H](C)[C@@H](O[C@H]2C[C@@](C)(OC)[C@@H](OC(=O)CCNCCNc3ccc4c(=O)c(C(=O)O)cn(C5CC5)c4c3)[C@H](C)O2)[C@H](C)[C@@H](O[C@@H]2O[C@H](C)C[C@H](N(C)C)[C@H]2O)[C@](C)(O)C[C@@H](C)NC(=O)[C@H](C)[C@@H](O)[C@]1(C)O`: the MIC against Streptococcus pneumoniae [1] was 64 µg/mL (≈ 58.7 µM); in the test with Staphylococcus aureus [2] it was 64 µg/mL (≈ 58.7 µM); in the test on Streptococcus pyogenes [3] it was no more than 0.125 µg/mL; in the test on Haemophilus influenzae it was 8 µg/mL (≈ 7.34 µM); against Streptococcus pneumoniae [4], 32 µg/mL (≈ 29.3 µM); with Streptococcus pneumoniae [5], no more than 0.125 µg/mL. Also, the results for the MIC in the test on Staphylococcus aureus [6] and against Streptococcus pyogenes [7] were 64 µg/mL (≈ 58.7 µM) and 32 µg/mL (≈ 29.3 µM), respectively.
Consider `CC[C@H]1OC(=O)[C@H](C)[C@@H](O[C@H]2C[C@@](C)(OC)[C@@H](OC(=O)CCN(C)CCNc3cc4c(=O)c(C(=O)O)cn(C5CC5)c4cc3Cl)[C@H](C)O2)[C@H](C)[C@@H](O[C@@H]2O[C@H](C)C[C@H](N(C)C)[C@H]2O)[C@](C)(O)C[C@@H](C)CN(C)[C@H](C)[C@H]2OC(=O)O[C@@]21C`, for which the MIC in the test with Streptococcus pneumoniae [1] was 2 µg/mL (≈ 1.72 µM); against Staphylococcus aureus [2], 1 µg/mL (≈ 0.858 µM); against Streptococcus pyogenes [3], no more than 0.125 µg/mL; against Haemophilus influenzae, 4 µg/mL (≈ 3.43 µM); against Streptococcus pneumoniae [4], 1 µg/mL (≈ 0.858 µM); with Streptococcus pneumoniae [5] it was no more than 0.125 µg/mL. Besides, the results for the MIC in the test on Staphylococcus aureus [6] and in the test on Streptococcus pyogenes [7] were 2 µg/mL (≈ 1.72 µM) and 1 µg/mL (≈ 0.858 µM), respectively.
For the compound `CC[C@H]1OC(=O)[C@H](C)[C@@H](O[C@H]2C[C@@](C)(OC)[C@@H](OC(=O)CCNCCCNc3cc4c(cc3F)c(=O)c(C(=O)O)cn4C3CC3)[C@H](C)O2)[C@H](C)[C@@H](O[C@@H]2O[C@H](C)C[C@H](N(C)C)[C@H]2O)[C@](C)(O)C[C@@H](C)C(=O)[C@H](C)[C@@H](O)[C@]1(C)O`, the MIC in the test with Streptococcus pneumoniae [1] is 2 µg/mL (≈ 1.81 µM); against Staphylococcus aureus [2], 1 µg/mL (≈ 0.903 µM); against Streptococcus pyogenes [3], no more than 0.125 µg/mL; against Haemophilus influenzae, 8 µg/mL (≈ 7.22 µM); in the test with Streptococcus pneumoniae [4], 0.25 µg/mL (≈ 0.226 µM); with Streptococcus pneumoniae [5] it was no more than 0.125 µg/mL. The MIC against Staphylococcus aureus [6] is 64 µg/mL (≈ 57.8 µM); in the test with Streptococcus pyogenes [7] it was 2 µg/mL (≈ 1.81 µM).

Values taken from ChEMBL document CHEMBL1221233, “4''-O-(omega-Quinolylamino-alkylamino)propionyl derivatives of selected macrolides with the activity against the key erythromycin resistant respiratory pathogens” (2010).
